From ChEMBL document CHEMBL1122220, “Synthesis and antiallergic activity of some acidic derivatives of 4H-pyrimido[2,1-b]benzazol-4-ones” (1983)
Active and inactive are the calls of the source. The rule behind the calls is not given here.

Tests used:
Rattus norvegicus [1] = experiment: Minimum effective dose (MED) intraperitoneally in passive cutaneous anaphylaxis (PCA) model for 50% inhibition in Sprague-Dawley rat; assay type: functional; details: ip, read-out: MED
Outline: (§1)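 Rat passive cutaneous anaphylaxis in Sprague-Dawley rats. Compounds given ip as a Klucel suspension at 5, 1.25 and/or 0.31 mg/kg (some at 10, 2.5 and 0.63 mg/kg ip), six animals per dose. MED is the lowest dose giving >50% inhibition with p ≤ 0.05 (Student's t test). Where data sufficed, ID50 with 95% confidence range was derived from experiments of six animals each.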

Rattus norvegicus [2] = species: Rattus norvegicus; experiment: Minimum effective dose (MED) perorally in passive cutaneous anaphylaxis (PCA) model for 50% inhibition in Sprague-Dawley rat; assay type: functional; details: po, read-out: MED
Outline: (§2)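 Sprague-Dawley rat passive cutaneous anaphylaxis with oral dosing of a Klucel suspension at 10, 5 and/or 2.5 mg/kg, six animals per dose. MED po is the lowest dose producing >50% inhibition at p ≤ 0.05 (Student's t test).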

Rattus norvegicus [3] = experiment: Concentration of compound intraperitoneally in passive cutaneous anaphylaxis (PCA) model for 50% inhibition in Sprague-Dawley rat; assay type: functional; details: ip, read-out: ID50 (the source's name); outline: as §1
Rattus norvegicus [4] = species: Rattus norvegicus; experiment: Concentration of compound perorally in passive cutaneous anaphylaxis (PCA) model for 50% inhibition in Sprague-Dawley rat; IN-Ineffective; assay type: functional, organism-based; outline: as §2

| SMILES | minimal effective dose (Rattus norvegicus [1]) [mg/kg] | minimal effective dose (Rattus norvegicus [2]) [mg/kg] | ED50 (Rattus norvegicus [3]) [mg/kg] | ID50 (Rattus norvegicus [4]) |
| --- | --- | --- | --- | --- |
| Cn1c2ccccc2n2c(=O)c(C(=O)O)cnc12 | 0.63 | > 10 | – | – |
| O=C(O)c1cnc2oc3ccccc3n2c1=O | > 5 | > 10 | – | – |
| O=C(Nc1nn[nH]n1)c1cnc2oc3ccccc3n2c1=O | 1.25 | 10 | – | – |
| O=C(O)c1cc(=O)n2c(n1)oc1ccccc12 | 5 | > 10 | – | – |
| O=C(O)c1cnc2sc3ccccc3n2c1=O | > 5 | > 10 | – | – |
| O=C(Nc1nn[nH]n1)c1cc(=O)n2c(n1)sc1ccccc12 | 1.25 | > 10 | – | – |
| O=c1c(-c2nnn[nH]2)cnc2oc3ccccc3n12 | 1.25 | 5 | – | – |
| O=c1c(-c2nnn[nH]2)cnc2sc3ccccc3n12 | 1.25 | > 10 | – | – |
| O=c1cc(-c2nn[nH]n2)nc2sc3ccccc3n12 | 5 | > 10 | – | – |
| O=C(Nc1nn[nH]n1)c1cc(=O)n2c(n1)oc1ccccc12 | 1.25 | > 10 | – | – |
| Cn1c2ccccc2n2c(=O)c(-c3nnn[nH]3)cnc12 | 0.31 | 2.5 | – | – |
| Cn1c2ccccc2n2c(=O)cc(C(=O)O)nc12 | > 5 | > 10 | – | – |
| O=C(Nc1nn[nH]n1)c1cnc2sc3ccccc3n2c1=O | 1.25 | > 10 | – | – |
| O=C(O)c1cc(=O)n2c(n1)sc1ccccc12 | > 5 | > 10 | – | – |
| Cn1c2ccccc2n2c(=O)cc(-c3nn[nH]n3)nc12 | 5 | – | – | – |
| O=C([O-])c1cc(=O)c2c(OCC(O)COc3cccc4oc(C(=O)[O-])cc(=O)c34)cccc2o1.[Na+].[Na+] [CROMOLYN SODIUM] | – | – | 2.6 | inactive |
| Cn1c2ccccc2n2c(=O)c(C(=O)Nc3nn[nH]n3)cnc12 | 0.31 | > 10 | – | – |
| Cn1c2ccccc2n2c(=O)cc(C(=O)Nc3nn[nH]n3)nc12 | 1.25 | 10 | – | – |
| O=c1cc(-c2nn[nH]n2)nc2oc3ccccc3n12 | 1.25 | > 10 | – | – |
